High-throughput results: PubChem BioAssay, several laboratories
An excerpt weighted towards active compounds, which were near 5.4% of everything screened.
Mdm2 MdmX PPI – inhibitors of human Mdm2/MdmX interaction; O15151+Q00987; hit rate 3% among 330,000; inhibition, % at 8 µM; SaOS-2 split-luciferase Mdm2/MdmX complementation, luminescence;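 active = inhibition of at least 50% at 8 µM in the primary screen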
CSC inhib – blocks cancer stem cells | cancer stem cell-like cells viability, luminescence | inhibition, % at 7.5 µM | hit rate 1.1% among 300,000; in the data active = inhibition above about 75%; tested in HMLE shEcad cells
aSyn 5UTR inh – MLPCN primary screen, SNCA 5' untranslated region; alpha-synuclein 5'UTR reporter, inhibitor activity; inhibition, % (tested at 7.5 µM); hit rate 0.82% among 300,000; AID 1813; in the data active = inhibition above about 60%;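 also: H4 neuroglioblastoma cells stably carrying SNCA 5'UTR luciferase fusion; 0% = DMSO wells and 100% = positive control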
SKKanGAS inh – inhibitors of SKKanGAS S. pyogenes growth in kanamycin (SK-promoter or general growth effect); BacTiter-Glo, 6 h; inhibition, % at 7.5 µM; hit rate 1.3% among 300,000; AID 1662;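 active = mean replicate score, as percent of positive control median, at least 50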;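 also: strain carries kanamycin resistance gene driven by streptokinase promoter and grows in 40 µg/ml kanamycin; loss of luminescence reflects streptokinase promoter inhibition or plain growth inhibition; 0% = median of DMSO wells and 100% = positive control at its reference dose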
T cruzi inh – T. cruzi replication inhibition. AID 1885. hit rate 1.4% among 300,000. inhibition, % (test concentration not listed). T. cruzi beta-gal in NIH3T3, luminescence, 90 h;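 active = mean inhibition across valid replicates above about 55%, limit read from the data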;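 also: signal also drops with host cell toxicity which is not excluded here; 0% = plate median of DMSO wells and 100% = zero luminescence signal; higher percent means less beta-gal luminescence so fewer parasites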
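System: mouse NIH/3T3 fibroblasts infected with β-gal-expressing T. cruzi Tulahuen C4 / Input: NIH/3T3 cells, 5,000 per well / Buffer or medium: Low-serum DMEM with 2% FBS / Probe or stimulus: 5000 reporter trypomastigotes per well / Schedule: ≥90 h infection period, 3 h prior cell attachment / Measured by: GalScreen luminescence, 60 min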
Mdm2-MdmX conf – confirmation of human Mdm2/MdmX interaction inhibitors; shares compounds with Mdm2 MdmX PPI; Mdm2-MdmX binding, luminescent assay; inhibition, % at 8 µM; hit rate 55% among 10,000; AID 489028; in the data active = inhibition above about 40%
Full FLuc ctr – full-length luciferase inhibition in Mdm2/MdmX counter-screen. SaOS-2 full-length luciferase counterscreen, luminescence. hit rate 77% among 6,200. inhibition, % at 8 µM. shares compounds with Mdm2 MdmX PPI. AID 504607;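 active = mean inhibition at 8 µM reaching about 37%, which flags the compound as non-specific, limit read from the data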;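 also: p53-null SaOS-2 cells with luciferase driven by a doxycycline-inducible promoter; compound on cells about two nights before reading with doxycycline added after day one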
An asterisk follows results filed as active.

How did C#CC(=O)N(c1cc(OC)ccc1OC)C(C(=O)NC1CCCC1)c1cccs1 (stereo unspecified) do in these assays?
Mdm2 MdmX PPI: 100*; CSC inhib: 21; aSyn 5UTR inh: 25; SKKanGAS inh: 1; T cruzi inh: 33; Mdm2-MdmX conf: 100*; Full FLuc ctr: 52*

Results for CN(C)c1ccc(-c2nn3c(-c4ccccc4Cl)nnc3s2)cc1 ?
Mdm2 MdmX PPI: 53*; CSC inhib: 59; aSyn 5UTR inh: 82*; SKKanGAS inh: 19; T cruzi inh: -7; Mdm2-MdmX conf: 66*; Full FLuc ctr: 65*

What do the screens show for `N#CCC(=O)N/N=C/c1cc([N+](=O)[O-])ccc1N1CCCC1`?
Mdm2 MdmX PPI: 30; CSC inhib: -6; aSyn 5UTR inh: -9; SKKanGAS inh: -2; T cruzi inh: -4

How did c1ccc(Nc2nc(NCc3ccco3)c3ccccc3n2)cc1 do in these assays?
Mdm2 MdmX PPI: 78*; CSC inhib: 32; aSyn 5UTR inh: -67; SKKanGAS inh: 7; T cruzi inh: 17; Mdm2-MdmX conf: 2

Results for Cc1ccc(/C=C2\SC(=S)N(CCCC(=O)N3CCOCC3)C2=O)cc1 ?
Mdm2 MdmX PPI: 56*; CSC inhib: -6; aSyn 5UTR inh: 14; SKKanGAS inh: 0; T cruzi inh: -10; Mdm2-MdmX conf: 40; Full FLuc ctr: 30

How did O=C(NC12CC3CC(CC(C3)C1)C2)N(Cc1ccccc1)Cc1ccncc1 do in these assays?
Mdm2 MdmX PPI: -21; aSyn 5UTR inh: 14; SKKanGAS inh: -3; T cruzi inh: 52

Results for CCN(CC)c1nc(-c2ccccn2)nc(-c2ccccc2)c1C#N ?
Mdm2 MdmX PPI: 59*; CSC inhib: -15; aSyn 5UTR inh: 35; SKKanGAS inh: 37; T cruzi inh: 58*; Mdm2-MdmX conf: 38

What do the screens show for `CCc1c(C(=O)NC2CCCc3ccccc32)[nH]c(C)c1C(C)=O` (stereo unspecified)?
Mdm2 MdmX PPI: 85*; CSC inhib: 22; aSyn 5UTR inh: 64*; SKKanGAS inh: 19; T cruzi inh: -4; Mdm2-MdmX conf: 65*; Full FLuc ctr: 52*

What do the screens show for `Cc1cccc(N2CN(S(=O)(=O)c3cccc([N+](=O)[O-])c3)c3nc4ccccc4nc32)c1`?
Mdm2 MdmX PPI: 0; CSC inhib: -12

What do the screens show for `Fc1cc(NC(=S)NCc2ccc(CNC(=S)Nc3ccc(Cl)c(F)c3)cc2)ccc1Cl`?
Mdm2 MdmX PPI: 50*; CSC inhib: 7; aSyn 5UTR inh: 22; SKKanGAS inh: 0; T cruzi inh: 46; Mdm2-MdmX conf: 5

What do the screens show for `COc1ccc(C2=Nn3c(nnc3-c3ccncc3)SC2)cc1`?
Mdm2 MdmX PPI: 52*; CSC inhib: 2; aSyn 5UTR inh: 8; SKKanGAS inh: -7; T cruzi inh: 19; Mdm2-MdmX conf: 55*; Full FLuc ctr: 22

Results for CC(=O)c1ccc(-n2c(C)c(C(C)=O)c3cc(O)ccc32)cc1 ?
Mdm2 MdmX PPI: 62*; CSC inhib: -9; aSyn 5UTR inh: -15; SKKanGAS inh: 0; T cruzi inh: 1; Mdm2-MdmX conf: 65*; Full FLuc ctr: 48*

Results for CSc1nc(C)cc(OCC(=O)N/N=C/c2ccccc2O)n1 ?
Mdm2 MdmX PPI: 58*; CSC inhib: 89*; aSyn 5UTR inh: 42; SKKanGAS inh: -3; T cruzi inh: -9; Mdm2-MdmX conf: 64*; Full FLuc ctr: 39*

What do the screens show for `CC(C)C(NC(=O)c1ccccc1)C(=O)OCC(=O)N1CCN(c2ccccc2)CC1` (stereo unspecified)?
Mdm2 MdmX PPI: 3

What do the screens show for `CN1CCN(c2nc(-c3ccco3)cc(C(F)(F)F)n2)CC1`?
Mdm2 MdmX PPI: -5; CSC inhib: -8; aSyn 5UTR inh: -1; SKKanGAS inh: -4; T cruzi inh: 27

How did O=C(COC(=O)c1ccc(Cl)c([N+](=O)[O-])c1)NC1CCCC1 do in these assays?
Mdm2 MdmX PPI: 12; CSC inhib: -10; aSyn 5UTR inh: 9; SKKanGAS inh: 2; T cruzi inh: 7

What do the screens show for `Cc1ccc(CNC(=O)CN(c2ccc(C)cc2)S(=O)(=O)c2c(C)nn(C)c2C)cc1`?
Mdm2 MdmX PPI: 53*; CSC inhib: -13; aSyn 5UTR inh: -28; SKKanGAS inh: -2; T cruzi inh: 12; Mdm2-MdmX conf: 51*; Full FLuc ctr: 63*

What do the screens show for `O=C1NC(=Nc2cccnc2)S/C1=C\c1cccc(F)c1`?
Mdm2 MdmX PPI: 29; CSC inhib: 21; aSyn 5UTR inh: -17; SKKanGAS inh: 45; T cruzi inh: -19

Results for CCOc1ccc(-c2cc(CCCC(=O)Nc3cccc(OC)c3)no2)cc1 ?
Mdm2 MdmX PPI: 54*; CSC inhib: 57; aSyn 5UTR inh: 68*; SKKanGAS inh: 2; T cruzi inh: -14; Mdm2-MdmX conf: 45*; Full FLuc ctr: 61*

What do the screens show for `COc1ccc(OC(C)C(=O)Nc2cccc(F)c2)cc1` (stereo unspecified)?
Mdm2 MdmX PPI: 8; CSC inhib: 14; aSyn 5UTR inh: -15; SKKanGAS inh: -3; T cruzi inh: 0

How did CCOC(=O)c1ccc(NC(=S)N2CCN(C)CC2)cc1 do in these assays?
Mdm2 MdmX PPI: 17; CSC inhib: -8; aSyn 5UTR inh: -12; SKKanGAS inh: 0; T cruzi inh: -5

Results for CC(=O)N1c2ccc(S(=O)(=O)N3CCC(C(=O)NCc4ccc(N(C)C)cc4)CC3)cc2CC1C (stereo unspecified) ?
Mdm2 MdmX PPI: 8; CSC inhib: -13; aSyn 5UTR inh: 4; SKKanGAS inh: 5; T cruzi inh: -2

How did Cc1cccc(C(=O)NNC2=C(C(=O)C(F)(F)F)CCC2)c1O do in these assays?
Mdm2 MdmX PPI: 62*; CSC inhib: 110*; aSyn 5UTR inh: -1; SKKanGAS inh: 104*; T cruzi inh: 1; Mdm2-MdmX conf: 6

Results for Cc1ccc(N2CCN(S(=O)(=O)c3nnc(NC(=O)c4ccccc4)s3)CC2)cc1 ?
Mdm2 MdmX PPI: -9; CSC inhib: 31; aSyn 5UTR inh: -23; SKKanGAS inh: 33; T cruzi inh: -7

Results for O=C(NCC1CCCCC1)C1(CC2CC(c3cccc(Br)c3)=NO2)CCNCC1 (stereo unspecified) ?
Mdm2 MdmX PPI: 79*; CSC inhib: -4; aSyn 5UTR inh: 3; SKKanGAS inh: 6; T cruzi inh: 7; Mdm2-MdmX conf: 34

Results for Cc1cc(NC(=O)c2cc(-c3ccncc3)nc3c(C)cccc23)no1 ?
Mdm2 MdmX PPI: 61*; CSC inhib: 61; aSyn 5UTR inh: 32; SKKanGAS inh: -5; T cruzi inh: 1; Mdm2-MdmX conf: 49*; Full FLuc ctr: 53*

What do the screens show for `Cc1ccc(-c2cc(-c3ccccc3Cl)c(C#N)c(N)n2)o1`?
Mdm2 MdmX PPI: 31; CSC inhib: 0; aSyn 5UTR inh: 18; SKKanGAS inh: 16; T cruzi inh: 30

What do the screens show for `O=C(c1nn2c(C(F)(F)F)cc(-c3ccccc3)nc2c1Cl)N1CCN2CCCC2C1` (stereo unspecified)?
Mdm2 MdmX PPI: 21; aSyn 5UTR inh: 13; SKKanGAS inh: -5; T cruzi inh: 14

What do the screens show for `Cc1cc(C(=O)CSc2nnc(-c3ccc(F)cc3)o2)c(C)n1CC1COc2ccccc2O1` (stereo unspecified)?
Mdm2 MdmX PPI: 62*; CSC inhib: 64; aSyn 5UTR inh: 16; SKKanGAS inh: 6; T cruzi inh: 20; Mdm2-MdmX conf: 23
